# Values joined by “and” are separate entries in the source; they are usually repeats but may differ in a detail not shown here. Identical values can stand only once.
# Tested on: Fibroblast
# Assay: Multiplex assay against human fibroblast
# Type: toxicity, cell-based
# Settings: number of replicates 2
# Method in brief: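 Compound was added to live cells that had been stained at seeding with Hoechst33342, BioTracker Green Microtubule Cytoskeleton Dye, MitoTracker Red and Annexin V Alexa Fluor 680, and imaging followed on a CQ1 microscope at 37°C and 5% CO2. CellPathfinder machine-learning gating divided cells into Hoechst high-intensity objects or normal cells, normal cells into healthy, pyknosed or fragmented nuclei, and pyknosed cells into mitotic or apoptotic. Tubulin, mitochondrial-mass and membrane-permeability phenotypes are per cents of healthy-nucleus cells.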
# [1] = 12 h, 1 µM, compound concentration 1 uM
# [2] = 12 h, 10 µM, compound concentration 10 uM
# [3] = 24 h, 1 µM, compound concentration 1 uM
# [4] = 24 h, 10 µM, compound concentration 10 uM
# [5] = 48 h, 1 µM, compound concentration 1 uM
# [6] = 48 h, 10 µM, compound concentration 10 uM
structure (smiles),measurement,setting,value
CCCCOc1c(C(=O)c2c(F)cc(C)cc2F)c[nH]c2nncc1-2,Population Apoptotic (%),[1],52% and 40%
same,Population Fragmented Nuclei (%),[1],11% and 8%
same,Population Healthy Nuclei (%),[1],61% and 73%
same,Population Hoechst High Intensity Objects (%),[1],0%
same,Population Membrane Permeable-Phenotype (%),[1],8% and 5%
same,Population Mitochondria Different-Phenotype (%),[1],0%
same,Population Mitotic Cells (%),[1],47% and 60%
same,Population Normal (%),[1],100%
same,Population Pyknosed Nuclei (%),[1],27% and 18%
same,Population Tubulin-Different-Phenotype (%),[1],21% and 12%
same,Total Cell Count,[1],200 and 276
same,Population Apoptotic (%),[2],57% and 64%
same,Population Fragmented Nuclei (%),[2],10% and 8%
same,Population Healthy Nuclei (%),[2],64% and 57%
same,Population Hoechst High Intensity Objects (%),[2],0%
same,Population Membrane Permeable-Phenotype (%),[2],2% and 8%
same,Population Mitochondria Different-Phenotype (%),[2],1% and 0%
same,Population Mitotic Cells (%),[2],42% and 35%
same,Population Normal (%),[2],99%
same,Population Pyknosed Nuclei (%),[2],25% and 33%
same,Population Tubulin-Different-Phenotype (%),[2],22% and 19%
same,Total Cell Count,[2],271 and 238
same,Population Apoptotic (%),[3],50% and 43%
same,Population Fragmented Nuclei (%),[3],14% and 7%
same,Population Healthy Nuclei (%),[3],55% and 66%
same,Population Hoechst High Intensity Objects (%),[3],0%
same,Population Membrane Permeable-Phenotype (%),[3],7%
same,Population Mitochondria Different-Phenotype (%),[3],0% and 1%
same,Population Mitotic Cells (%),[3],49% and 56%
same,Population Normal (%),[3],100%
same,Population Pyknosed Nuclei (%),[3],29% and 25%
same,Population Tubulin-Different-Phenotype (%),[3],26% and 11%
same,Total Cell Count,[3],193 and 267
same,Population Apoptotic (%),[4],81% and 68%
same,Population Fragmented Nuclei (%),[4],10%
same,Population Healthy Nuclei (%),[4],64% and 51%
same,Population Hoechst High Intensity Objects (%),[4],0%
same,Population Membrane Permeable-Phenotype (%),[4],4%
same,Population Mitochondria Different-Phenotype (%),[4],1%
same,Population Mitotic Cells (%),[4],18% and 31%
same,Population Normal (%),[4],99% and 100%
same,Population Pyknosed Nuclei (%),[4],25% and 37%
same,Population Tubulin-Different-Phenotype (%),[4],27% and 18%
same,Total Cell Count,[4],281 and 247
same,Population Apoptotic (%),[5],66% and 59%
same,Population Fragmented Nuclei (%),[5],18% and 9%
same,Population Healthy Nuclei (%),[5],53% and 64%
same,Population Hoechst High Intensity Objects (%),[5],1% and 0%
same,Population Membrane Permeable-Phenotype (%),[5],14% and 11%
same,Population Mitochondria Different-Phenotype (%),[5],0%
same,Population Mitotic Cells (%),[5],33% and 40%
same,Population Normal (%),[5],98% and 100%
same,Population Pyknosed Nuclei (%),[5],27% and 26%
same,Population Tubulin-Different-Phenotype (%),[5],38% and 17%
same,Total Cell Count,[5],197 and 276
same,Population Apoptotic (%),[6],76% and 77%
same,Population Fragmented Nuclei (%),[6],11% and 12%
same,Population Healthy Nuclei (%),[6],46% and 64%
same,Population Hoechst High Intensity Objects (%),[6],0%
same,Population Mitochondria Different-Phenotype (%),[6],0% and 1%
same,Population Mitotic Cells (%),[6],23% and 22%
same,Population Normal (%),[6],99% and 100%
same,Population Pyknosed Nuclei (%),[6],42% and 22%
same,Population Tubulin-Different-Phenotype (%),[6],45% and 39%
same,Total Cell Count,[6],261 and 279
CNC(=O)c1c(F)cccc1Nc1nc(Nc2cc3c(cc2OC)CCN3C(=O)CN(C)C)nc2[nH]ccc12,Population Apoptotic (%),[1],26% and 33%
same,Population Fragmented Nuclei (%),[1],9% and 14%
same,Population Healthy Nuclei (%),[1],66% and 70%
same,Population Hoechst High Intensity Objects (%),[1],0%
same,Population Membrane Permeable-Phenotype (%),[1],6% and 2%
same,Population Mitochondria Different-Phenotype (%),[1],0% and 3%
same,Population Mitotic Cells (%),[1],73% and 66%
same,Population Normal (%),[1],100% and 99%
same,Population Pyknosed Nuclei (%),[1],24% and 14%
same,Population Tubulin-Different-Phenotype (%),[1],7% and 20%
same,Total Cell Count,[1],166 and 190
same,Population Apoptotic (%),[2],61% and 48%
same,Population Fragmented Nuclei (%),[2],11% and 13%
same,Population Healthy Nuclei (%),[2],16% and 26%
same,Population Hoechst High Intensity Objects (%),[2],0%
same,Population Membrane Permeable-Phenotype (%),[2],34% and 21%
same,Population Mitochondria Different-Phenotype (%),[2],3%
same,Population Mitotic Cells (%),[2],38% and 51%
same,Population Normal (%),[2],100%
same,Population Pyknosed Nuclei (%),[2],72% and 59%
same,Population Tubulin-Different-Phenotype (%),[2],80% and 51%
same,Total Cell Count,[2],162 and 196
same,Population Apoptotic (%),[3],27% and 47%
same,Population Fragmented Nuclei (%),[3],11% and 9%
same,Population Healthy Nuclei (%),[3],67% and 80%
same,Population Hoechst High Intensity Objects (%),[3],0%
same,Population Membrane Permeable-Phenotype (%),[3],2% and 1%
same,Population Mitochondria Different-Phenotype (%),[3],0% and 4%
same,Population Mitotic Cells (%),[3],72% and 52%
same,Population Normal (%),[3],100% and 99%
same,Population Pyknosed Nuclei (%),[3],20% and 10%
same,Total Cell Count,[3],159 and 167
same,Population Apoptotic (%),[4],70% and 79%
same,Population Fragmented Nuclei (%),[4],16% and 11%
same,Population Healthy Nuclei (%),[4],18% and 17%
same,Population Hoechst High Intensity Objects (%),[4],1% and 0%
same,Population Membrane Permeable-Phenotype (%),[4],72% and 73%
same,Population Mitochondria Different-Phenotype (%),[4],6% and 7%
same,Population Mitotic Cells (%),[4],29% and 20%
same,Population Normal (%),[4],98% and 99%
same,Population Pyknosed Nuclei (%),[4],64% and 71%
same,Population Tubulin-Different-Phenotype (%),[4],75% and 65%
same,Total Cell Count,[4],159 and 152
same,Population Apoptotic (%),[5],58% and 81%
same,Population Fragmented Nuclei (%),[5],13% and 15%
same,Population Healthy Nuclei (%),[5],73% and 76%
same,Population Hoechst High Intensity Objects (%),[5],0%
same,Population Membrane Permeable-Phenotype (%),[5],2% and 1%
same,Population Mitochondria Different-Phenotype (%),[5],0%
same,Population Mitotic Cells (%),[5],41% and 18%
same,Population Normal (%),[5],100%
same,Population Pyknosed Nuclei (%),[5],13% and 8%
same,Population Tubulin-Different-Phenotype (%),[5],3% and 5%
same,Total Cell Count,[5],178 and 200
same,Population Apoptotic (%),[6],90% and 93%
same,Population Fragmented Nuclei (%),[6],37% and 31%
same,Population Healthy Nuclei (%),[6],20% and 24%
same,Population Hoechst High Intensity Objects (%),[6],0%
same,Population Membrane Permeable-Phenotype (%),[6],75% and 48%
same,Population Mitochondria Different-Phenotype (%),[6],3% and 0%
same,Population Mitotic Cells (%),[6],9% and 6%
same,Population Normal (%),[6],100% and 99%
same,Population Pyknosed Nuclei (%),[6],41% and 43%
same,Population Tubulin-Different-Phenotype (%),[6],62% and 57%
same,Total Cell Count,[6],158 and 145

# Reference: ChEMBL document CHEMBL5303300, “EUbOPEN Chemogenomics Library - Multiplex” (2023)
